According to ChEMBL document CHEMBL4680064, “Natural product inspired optimization of a selective TRPV6 calcium channel inhibitor” (RSC Med Chem, 2020):
The source made the active and inactive calls. The calls are words filed in the database; no cut-off is given here.

Tests used:
[1] = Inhibition of rat L-type calcium channel (verapamil site) at 10 uM
SK-OV-3 = test: Antiproliferative activity against human SK-OV-3 cells assessed as cell growth inhibition at 0.4 to 100 uM after 6 days by XTT assay; format: cell-based; conditions: human, sk-ov-3, 144 h, 100 µM; dose 0.4-100 µM, time 6 day
D(4) dopamine receptor = target: T1, D(4) dopamine receptor (Homo sapiens, UniProt P21917); test: Inhibition of human dopamine D4.4 receptor at 10 uM
T1 sequence (P21917 whole entry): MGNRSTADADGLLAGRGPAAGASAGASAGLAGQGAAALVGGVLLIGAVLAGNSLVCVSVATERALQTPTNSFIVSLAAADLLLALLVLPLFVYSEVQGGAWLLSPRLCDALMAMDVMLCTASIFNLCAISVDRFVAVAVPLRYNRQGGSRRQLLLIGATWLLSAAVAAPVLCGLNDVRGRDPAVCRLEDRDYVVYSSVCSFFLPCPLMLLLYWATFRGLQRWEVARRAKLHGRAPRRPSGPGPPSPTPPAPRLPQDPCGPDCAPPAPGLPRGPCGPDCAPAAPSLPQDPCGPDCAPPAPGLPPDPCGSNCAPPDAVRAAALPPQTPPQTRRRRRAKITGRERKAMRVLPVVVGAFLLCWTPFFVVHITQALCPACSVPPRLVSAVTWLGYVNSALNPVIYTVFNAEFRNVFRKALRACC

HEK293 [2] = test: Antiproliferative activity human HEK293 cells expressing human TRPV6 assessed as cell growth inhibition at 0.4 to 100 uM after 6 days by XTT assay; format: cell-based; conditions: hek293, 144 h, dose 0.4-100 µM, time 6 day
[3] = target: T2, Muscarinic acetylcholine receptor M1 (Homo sapiens, UniProt P11229); test: Inhibition of human muscarinic M1 receptor at 10 uM
T2 sequence (P11229 whole entry): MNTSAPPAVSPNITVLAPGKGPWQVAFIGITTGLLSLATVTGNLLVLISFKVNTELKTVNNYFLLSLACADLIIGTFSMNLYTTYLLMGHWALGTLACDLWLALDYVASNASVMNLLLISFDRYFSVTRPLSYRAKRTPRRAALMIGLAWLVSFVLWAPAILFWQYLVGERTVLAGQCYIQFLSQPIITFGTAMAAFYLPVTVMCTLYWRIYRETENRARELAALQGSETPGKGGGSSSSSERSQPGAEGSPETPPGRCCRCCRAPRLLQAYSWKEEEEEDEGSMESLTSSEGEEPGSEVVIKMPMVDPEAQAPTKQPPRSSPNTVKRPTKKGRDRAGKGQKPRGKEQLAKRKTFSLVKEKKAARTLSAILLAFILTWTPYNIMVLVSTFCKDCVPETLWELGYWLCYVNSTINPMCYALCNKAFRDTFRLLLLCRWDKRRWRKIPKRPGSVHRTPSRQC

HEK293 [4] = test: Antiproliferative activity against wild type human HEK293 cells assessed as cell growth inhibition at 0.4 to 100 uM after 6 days by XTT assay; format: cell-based; conditions: hek293, 144 h, dose 0.4-100 µM, time 6 day
[5] = target: T3, Transient receptor potential cation channel subfamily V member 6 (Homo sapiens) (UniProt Q9H1D0); test: Inhibition of human TRPV6 expressed in HEK293 cells assessed as reduction in Cd2+ influx at 10 uM preincubated with compound followed by Cdcl2 addition measured for 12 to 30 mins by Leadmium-green and Alexafluor-594 conjugate based confocal microscopic analysis; format: cell-based; conditions: time lower […], time upper 30.0 min
T3 sequence (whole entry): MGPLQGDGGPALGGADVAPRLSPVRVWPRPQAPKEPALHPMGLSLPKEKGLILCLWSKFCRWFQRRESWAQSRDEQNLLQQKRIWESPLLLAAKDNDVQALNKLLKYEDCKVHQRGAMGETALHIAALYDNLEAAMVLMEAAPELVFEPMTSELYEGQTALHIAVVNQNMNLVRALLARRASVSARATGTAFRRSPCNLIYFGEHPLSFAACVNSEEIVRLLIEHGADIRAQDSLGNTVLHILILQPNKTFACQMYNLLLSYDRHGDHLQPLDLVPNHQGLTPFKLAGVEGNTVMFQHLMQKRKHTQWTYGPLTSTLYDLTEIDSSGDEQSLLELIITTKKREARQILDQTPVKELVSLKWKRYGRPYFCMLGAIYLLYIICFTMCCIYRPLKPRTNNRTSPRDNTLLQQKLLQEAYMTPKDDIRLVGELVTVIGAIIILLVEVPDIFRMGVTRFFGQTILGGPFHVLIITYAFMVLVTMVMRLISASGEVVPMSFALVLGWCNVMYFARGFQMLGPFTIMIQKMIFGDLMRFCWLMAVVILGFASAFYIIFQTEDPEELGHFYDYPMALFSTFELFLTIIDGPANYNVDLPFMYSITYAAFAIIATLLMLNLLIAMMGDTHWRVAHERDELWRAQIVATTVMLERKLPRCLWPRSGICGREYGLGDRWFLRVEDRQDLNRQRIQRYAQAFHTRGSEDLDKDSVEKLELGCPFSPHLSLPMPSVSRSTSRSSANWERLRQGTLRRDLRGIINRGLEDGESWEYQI
Procedure, shortened: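 HEK-hTRPV6 cells on poly-D-lysine chambered coverglass, 24 h. Stained 30 min at 37 °C in nominally Ca²⁺-free buffer with Leadmium Green, Hoechst 33258 and WGA-Alexa Fluor 594 at 5, 1 and 5 ng/µL final. Washed, then test compound at 10 µM or DMSO added. CdCl2 at 50 µM final was added at the start of 30 min confocal imaging at 100X. Total fluorescence per channel was plotted over time.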

[6] = target: T3, Transient receptor potential cation channel subfamily V member 6 (Homo sapiens); test: Inhibition of human TRPV6 expressed in HEK293 cells assessed as reduction in cadmium induced cytotoxicity by measuring increase in cell survival at 10 uM incubated for 24 hrs by XTT assay; format: cell-based
Procedure, shortened: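 HEK293 wt or HEK-hTRPV6 cells in DMEM with 10% FBS, glutamine, penicillin/streptomycin and non-essential amino acids. Seeded at 1.5 x 10⁴ cells/well and left 24 h, then given CdCl2 at 50 to 0.05 µM with or without test compound at 1.0 or 10 µM; blank was 0.01% DMSO. Incubation 24 h at 37 °C. XTT/PMS read for 2 h at A450−A650, as % viable versus blank. n = 4/concentration, 2 independent experiments.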

[7] = target: Kappa-type opioid receptor (Homo sapiens, UniProt P41145); test: Inhibition of human kappa-opioid receptor at 10 uM
Sequence of Kappa-type opioid receptor (P41145 whole entry): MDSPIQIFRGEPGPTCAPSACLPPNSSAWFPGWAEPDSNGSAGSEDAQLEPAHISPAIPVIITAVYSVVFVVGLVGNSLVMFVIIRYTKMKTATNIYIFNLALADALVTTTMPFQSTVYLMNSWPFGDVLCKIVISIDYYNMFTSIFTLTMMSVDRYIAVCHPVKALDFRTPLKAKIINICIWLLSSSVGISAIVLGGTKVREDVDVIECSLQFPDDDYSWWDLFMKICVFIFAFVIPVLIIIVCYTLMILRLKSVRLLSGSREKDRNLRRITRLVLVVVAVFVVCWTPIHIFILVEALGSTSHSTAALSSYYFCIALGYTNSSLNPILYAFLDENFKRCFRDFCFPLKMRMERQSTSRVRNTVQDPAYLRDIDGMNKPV

inhibition (INH) [1]: Not Active
inhibition (INH) (D(4) dopamine receptor): Not Active
inhibition (INH) [3]: Not Active
inhibition [5]: Active
inhibition (INH) [7]: Not Active
Compound: O=c1ccc(CN2CCN([C@H]3CC[C@@](O)(c4cccc(C(F)(F)F)c4)CC3)CC2)c[nH]1
Activity (SK-OV-3): Non-Toxic
Activity (HEK293 [2]): Non-Toxic
Activity (HEK293 [4]): Non-Toxic
inhibition [6]: Active
